In ChEMBL document CHEMBL4330057, “Second generation of diazachrysenes: Protection of Ebola virus infected mice and mechanism of action” (Eur J Med Chem, 2019):
Active and inactive are the calls of the source. The calls are words filed in the database; no cut-off is given here.

Experiments:
Ebolavirus [1] = assay: Antiviral activity against Ebolavirus H. sapiens-wt/1995/Kikwit-9510621 infected in human HeLa cells assessed as inhibition of viral infection pretreated for 2 hrs followed by viral infection and measured after 48 hrs by EboV GP immunostaining based high content imaging analysis; assay type: functional, organism-based
Zaire ebolavirus = assay: Antiviral activity against VSV pseudotyped Ebolavirus Mayinga expressing GFP infected in human HeLa cells assessed as inhibition of viral infection at 10 uM pre-incubated for 2 hrs followed by viral infection and measured after 8 hrs by cell mask deep red staining based assay; assay type: functional, organism-based; details: 1976
In short: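 HeLa cells pretreated 2 h with compound, then infected with rVSV-EBOV-GP-GFP (8 h) or VSV-GFP (6 h), and stained with Cell Mask Deep Red. Relative inhibition = 1 minus (% GFP-expressing cells normalised to mock). Mean ± SD of three replicates, representative of three independent experiments.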

HeLa [2] = assay: Induction of lysosomotropism in human HeLa cells infected with Ebolavirus assessed as increase in fluorescence intensity of acid compartments at 10 uM for 1 hr by Lysosensor DND189 staining based assay; assay type: functional, cell-based
In short: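 HeLa cells were pretreated 1 h with compound (Bafilomycin A1 at 0.01 μM as acidification control), then stained with LysoSensor DND 189 for 10 min and washed. Live imaging at Ex/Em 443/505 nm. Fluorescence intensity per area was quantified by image analysis. Eight wells per point, about 3000 cells/well, mean ± SD, three independent experiments.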

HeLa [3] = assay: Induction of lysosomotropism in human HeLa cells infected with Ebolavirus assessed as increase in lysosome concentration in juxtanuclear region at 10 uM for 2 hrs by acridine orange staining based assay; assay type: functional, cell-based
In short: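 HeLa cells were pretreated with compound for 2 h, then given acridine orange for 30 min and washed. Red AO fluorescence in acidic compartments was imaged, and total intensity and average area were scored by high-content imaging. Eight wells per point, about 3000 cells/well, mean ± SD, representative of three independent experiments.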

[4] = target: Cathepsin B (Homo sapiens) (UniProt P07858); assay: Inhibition of cathepsin B activity in human HeLa cells at 10 uM after 12 hrs by magic red substrate based fluorescence assay; assay type: cell-based
In short: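 HeLa cells were exposed to compound for 12 h, then given the Magic Red cathepsin B peptide reporter, washed, and imaged at Ex/Em 590/630. Total intensity and average area of red fluorescence were scored by high-content analysis. Eight wells per point, about 3000 cells/well, mean ± SD, three independent experiments.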

Ebolavirus [5] = assay: Antiviral activity against Ebolavirus; assay type: functional, organism-based; details: Orthoebolavirus
Ebolavirus [6] = assay: Antiviral activity against Ebolavirus infected in monkey assessed as protection against viral infection at 3.3 mg/kg/day relative to control; assay type: functional
[7] = Apparent permeability from apical to basolateral side in MDCK cells; assay type: ADME, cell-based, Canis lupus familiaris; details: dog
In short: (§1)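 Apparent permeability measured in MDCK cell monolayers, apical→basolateral and basolateral→apical directions, three biological replicates.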

[8] = Apparent permeability from basolateral to apical side in MDCK cells; assay type: ADME, cell-based, Canis lupus familiaris; details: dog; in short: as §1
[9] = Cytotoxicity against human HeLa cells after 2 hrs by high content imaging analysis; assay type: cell-based
[10] = Selectivity index, ratio of CC50 for human HeLa cells to EC50 for Ebolavirus H. sapiens-wt/1995/Kikwit-9510621 infected in human HeLa cells; assay type: toxicity, cell-based; details: read-out: Ratio CC50/EC50
Ebolavirus [11] = assay: Antiviral activity against Ebolavirus infected in mouse assessed as protection against viral infection at 60 mg/kg/day relative to control; assay type: functional
[12] = Stability in plasma (unknown origin) after 1 hr at 37 degC; assay type: ADME, cell-free; details: read-out: Stability
In short: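 Compound was incubated in plasma for 1 h at 37 °C, and the percent remaining was reported.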

[13] = Solubility of the compound in pH 7.4 buffer by laser nephelometric method; assay type: physicochemical
In short: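 Solubility at pH 7.4 was measured by laser nephelometry (light scattering), in triplicate.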

Cytochrome P450 3A4 [14] = target: T1, Cytochrome P450 3A4 (Homo sapiens, UniProt P08684); assay: Inhibition of CYP3A4 (unknown origin) using 7-benzyloxyquinoline as substrate; assay type: ADME
In short: (§2)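 CYP IC50 was taken from the net fluorescent signal after incubation at 37 °C for a set time with active cytochrome P450 enzyme and a fluorescent probe substrate.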

Cytochrome P450 3A4 [15] = target: T1, Cytochrome P450 3A4; assay: Inhibition of CYP3A4 (unknown origin) using dibenzylfluorescein as substrate; assay type: ADME; in short: as §2
Cytochrome P450 3A4 [16] = target: T1, Cytochrome P450 3A4; assay: Inhibition of CYP3A4 (unknown origin) using 7-benzyloxy-4-trifluoromethylcoumarin as substrate; assay type: ADME; in short: as §2
Cytochrome P450 2D6 = Cytochrome P450 2D6 (Homo sapiens, UniProt P10635); assay: Inhibition of CYP2D6 (unknown origin) using 3-(2-(N, N-Diethyl-N-methylamino)ethyl)-7-Methoxy-4-Methylcoumarin as substrate; assay type: ADME; details: read-out: INH; in short: as §2
Cytochrome P450 2C19 = Cytochrome P450 2C19 (Homo sapiens, UniProt P33261); assay: Inhibition of CYP2C19 (unknown origin) using CEC as substrate; assay type: ADME; in short: as §2
[17] = Clearance in mouse liver microsomes after 1 hr; assay type: ADME, Microsome; details: read-out: CLH
In short: (§3)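 Substrate depletion with mouse or human liver microsomes, 1 h at 37 °C. Clearance (μL/min/mg) and half-life derived.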

[18] = Clearance in human liver microsomes after 1 hr; assay type: ADME, Microsome; details: read-out: CLH; in short: as §3
[19] = Half life in mouse liver microsomes; assay type: ADME, Microsome; in short: as §3
[20] = Half life in human liver microsomes; assay type: ADME, Microsome; in short: as §3
[21] = Solubility of the compound in deionized water; assay type: physicochemical
[22] = Orthoebolavirus, H. sapiens-wt/1995/Kikwit-9510621, HeLa, read-out: EC50
[23] = Orthoebolavirus, H. sapiens-wt/1995/Kikwit-9510621, HeLa

T1 sequence (P08684 whole entry): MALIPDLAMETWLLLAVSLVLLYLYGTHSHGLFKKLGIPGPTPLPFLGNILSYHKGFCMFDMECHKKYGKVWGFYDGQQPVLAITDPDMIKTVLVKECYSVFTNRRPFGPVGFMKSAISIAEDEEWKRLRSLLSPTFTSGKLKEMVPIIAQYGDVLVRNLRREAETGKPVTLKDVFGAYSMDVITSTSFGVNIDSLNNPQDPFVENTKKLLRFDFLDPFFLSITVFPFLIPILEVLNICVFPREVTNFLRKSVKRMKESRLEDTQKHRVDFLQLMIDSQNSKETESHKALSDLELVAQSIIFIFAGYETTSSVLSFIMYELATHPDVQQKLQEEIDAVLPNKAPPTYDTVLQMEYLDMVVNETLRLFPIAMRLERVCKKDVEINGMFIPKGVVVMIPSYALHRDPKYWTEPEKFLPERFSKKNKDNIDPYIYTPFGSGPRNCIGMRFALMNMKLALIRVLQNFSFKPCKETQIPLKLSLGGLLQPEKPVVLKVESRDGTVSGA
Cytochrome P450 2C19, sequence (P33261 whole entry): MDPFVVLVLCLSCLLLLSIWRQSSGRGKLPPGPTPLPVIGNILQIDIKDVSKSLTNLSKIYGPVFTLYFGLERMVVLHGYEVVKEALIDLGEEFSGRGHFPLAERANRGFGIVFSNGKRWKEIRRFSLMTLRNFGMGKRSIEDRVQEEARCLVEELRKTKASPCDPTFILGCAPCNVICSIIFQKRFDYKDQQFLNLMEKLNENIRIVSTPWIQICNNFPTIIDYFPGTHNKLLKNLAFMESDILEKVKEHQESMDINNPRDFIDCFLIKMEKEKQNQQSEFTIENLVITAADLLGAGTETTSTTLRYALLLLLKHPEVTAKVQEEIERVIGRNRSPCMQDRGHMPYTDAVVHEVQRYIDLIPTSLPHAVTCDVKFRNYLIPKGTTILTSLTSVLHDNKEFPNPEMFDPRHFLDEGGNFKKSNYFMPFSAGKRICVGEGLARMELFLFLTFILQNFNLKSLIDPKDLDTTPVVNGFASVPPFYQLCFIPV
Cytochrome P450 2D6, sequence (P10635 whole entry): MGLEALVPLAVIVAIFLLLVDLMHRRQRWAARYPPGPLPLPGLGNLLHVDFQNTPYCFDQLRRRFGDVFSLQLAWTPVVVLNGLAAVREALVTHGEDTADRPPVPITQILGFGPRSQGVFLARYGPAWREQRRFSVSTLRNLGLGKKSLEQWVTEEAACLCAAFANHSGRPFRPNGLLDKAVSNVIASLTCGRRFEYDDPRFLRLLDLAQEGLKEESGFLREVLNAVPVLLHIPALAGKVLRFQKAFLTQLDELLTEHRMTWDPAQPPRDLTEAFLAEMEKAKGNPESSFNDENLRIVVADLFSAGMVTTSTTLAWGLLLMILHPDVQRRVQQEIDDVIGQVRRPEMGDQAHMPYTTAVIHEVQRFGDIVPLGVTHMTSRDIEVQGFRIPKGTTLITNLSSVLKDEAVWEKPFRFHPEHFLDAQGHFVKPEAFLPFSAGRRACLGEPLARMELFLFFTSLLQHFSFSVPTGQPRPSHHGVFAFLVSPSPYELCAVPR

## c1cc(NCCCN2CCOCC2)c2nccc(NCCCN3CCOCC3)c2n1
Ebolavirus [1]; [22]
  EC50: 10 µM

## CCN(CC)Cc1cc(Nc2ccnc3cc(Cl)ccc23)ccc1O
Zaire ebolavirus
  Activity: Active
HeLa [2]
  Activity: inactive
HeLa [3]
  Activity: Active
[4]
  inhibition: inactive

## CCC(CC)COC(=O)[C@H](C)N[P@](=O)(OC[C@H]1O[C@@](C#N)(c2ccc3c(N)ncnn23)[C@H](O)[C@@H]1O)Oc1ccccc1
Ebolavirus [5]
  EC50: 0.06 to 0.14 µM
Ebolavirus [6]
  Activity: 100%

## CC(C)NCC(O)COc1cccc2ccccc12 (configuration not stated) [PROPRANOLOL]
[7]
  Papp A→B: 37.7 to 39 ×10⁻⁶ cm/s
[8]
  Papp B→A: 41.6 to 42.9 ×10⁻⁶ cm/s

## OC(CNc1ccnc2cccnc12)CN1CCOCC1 (configuration not stated)
Ebolavirus [1]
  EC50: Not Active

## c1cc(NCCN2CCOCC2)c2nccc(NCCN3CCOCC3)c2n1
Ebolavirus [1]
  EC50: Not Active
[9]
  CC50 at 2 h: > 25 µM

## NCCCCNc1ccnc2c1ccc1c2ccc2c(NCCCCN)ccnc21
Ebolavirus [1]; [23]
  EC90: 23.5 µM
Ebolavirus [1]; [22]
  EC50: 10 µM
[9]
  CC50 at 2 h: > 10 µM
[10]
  selectivity ratio: > 1

## CCN(CC)CCCC(C)Nc1ccnc2cccnc12 (configuration not stated)
Ebolavirus [1]; [22]
  EC50: 10 µM

## OC(CNc1ccnc2c(NCC(O)CN3CCOCC3)ccnc12)CN1CCOCC1 (configuration not stated)
Ebolavirus [1]
  EC50: Not Active

## c1cnc2c(NCCCN3CCOCC3)ccnc2c1
Ebolavirus [1]
  EC50: Not Active

## CCN(CC)CCCNc1ccnc2cccnc12
Ebolavirus [1]; [22]
  EC50: 10 µM

## CN(C)CCOc1ccc(/C(=C(/CCCl)c2ccccc2)c2ccccc2)cc1 [TOREMIFENE]
Ebolavirus [5]
  EC50: 0.97 to 1.73 µM
Ebolavirus [11]
  Activity: 50%

## CN(C)CCOCCNc1ccnc2c1ccc1c2ccc2c(NCCOCCN(C)C)ccnc21
Ebolavirus [1]; [23]
  EC90: 6.74 µM
Ebolavirus [1]; [22]
  EC50: 3.53 µM
[9]
  CC50 at 2 h: 7 µM
[10]
  selectivity ratio: 2

## CCN(CC)CCCNc1ccnc2c(NCCCN(CC)CC)ccnc12
Ebolavirus [1]; [23]
  EC90: 37.4 µM
Ebolavirus [1]; [22]
  EC50: 4.82 µM
[9]
  CC50 at 2 h: > 10 µM
[10]
  selectivity ratio: > 2
[12]
  remaining at 1 h: > 85%
[13]
  solubility kinetic: > 0.05 mg/mL
Cytochrome P450 3A4 [14]
  INH: > 10 µM
Cytochrome P450 3A4 [15]
  INH: > 10 µM
Cytochrome P450 3A4 [16]
  INH: > 10 µM
Cytochrome P450 2D6
  IC50: > 10 µM
Cytochrome P450 2C19
  INH: > 10 µM
[17]
  microsomal CLint: < 23 µL/min/mg
[18]
  microsomal CLint: < 23 µL/min/mg
[19]
  half-life: > 1 h
[20]
  half-life: > 1 h
[21]
  solubility: ≥ 25 mg/mL
